Measured values of several laboratories.
Compare with care: the assays were run in different laboratories.
Target: Serine/threonine-protein kinase BRSK2 (BRSK2, Homo sapiens, UniProt Q8IWQ3)
Sequence (Q8IWQ3 1-736, as in one of the studies): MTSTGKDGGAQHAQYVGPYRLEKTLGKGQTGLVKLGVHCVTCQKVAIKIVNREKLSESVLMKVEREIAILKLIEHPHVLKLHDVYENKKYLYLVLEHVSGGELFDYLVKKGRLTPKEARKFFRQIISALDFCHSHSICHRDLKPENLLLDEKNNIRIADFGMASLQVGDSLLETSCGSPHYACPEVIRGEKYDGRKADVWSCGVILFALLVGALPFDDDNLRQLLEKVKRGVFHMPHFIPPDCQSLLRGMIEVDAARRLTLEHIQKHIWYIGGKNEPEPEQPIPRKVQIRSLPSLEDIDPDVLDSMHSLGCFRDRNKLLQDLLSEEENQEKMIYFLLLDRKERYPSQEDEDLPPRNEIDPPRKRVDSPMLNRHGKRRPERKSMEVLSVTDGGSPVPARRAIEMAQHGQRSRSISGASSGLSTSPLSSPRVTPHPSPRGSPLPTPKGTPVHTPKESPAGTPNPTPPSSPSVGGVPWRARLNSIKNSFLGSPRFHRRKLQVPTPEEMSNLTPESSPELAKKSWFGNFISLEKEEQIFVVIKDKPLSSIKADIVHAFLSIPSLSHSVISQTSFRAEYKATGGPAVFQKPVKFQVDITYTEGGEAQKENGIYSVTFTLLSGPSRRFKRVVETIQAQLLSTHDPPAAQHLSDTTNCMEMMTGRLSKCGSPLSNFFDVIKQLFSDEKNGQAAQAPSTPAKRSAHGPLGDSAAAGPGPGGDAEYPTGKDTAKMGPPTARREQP

`N#CCCc1ccc2c(c1)-c1[nH]c3ccc([N+](=O)[O-])cc3c1CC(=O)N2` gave a remaining signal of 42% (cell-free assay; 0.5 µM).
With `CCS(=O)(=O)c1cc2cc(C[C@](O)(CC(C)(C)c3ccc(F)cc3C(N)=O)C(F)(F)F)[nH]c2cn1` the remaining binding was 100% (cell-free assay; competition with immobilised ligand; 1 µM).
`Oc1cccc(-c2nc(N3CCOCC3)c3oc4ncccc4c3n2)c1` gave a remaining activity of 99% (enzyme activity; inhibitor; 10 µM).
`CS(=O)(=O)NCC[C@H](NC(=O)c1cncc2c1cnn2-c1ccc(F)cc1)c1ccnc(S(C)(=O)=O)c1` gave a remaining binding of 77% (cell-free assay; competition with immobilised ligand; 1 µM).
For `Cc1ccc(C(=O)Nc2ccc(CN3CCN(C)CC3)c(C(F)(F)F)c2)cc1C#Cc1cnc2cccnn12`, the remaining activity was 92% (enzyme activity; inhibitor; 23.5 nM).
`CN(C)S(=O)(=O)c1ccc2c(c1)/C(=C/c1cc3c([nH]1)CCCC3)C(=O)N2` gave a remaining signal of 48.7% (cell-free assay; 0.5 µM).
For `FC(F)(F)Oc1cccc(-c2cnc3ccc(-c4ccncc4)nn23)c1`, the activity vs control was 99% (enzyme activity; inhibitor; radiometric; 5 µM).
With `FC(F)(F)c1ccc2c(c1)nc(-c1cccnc1)n2C1CC1` the remaining binding was 90% (cell-free assay; competition with immobilised ligand; 1 µM).
With `Cc1ccc(NC(=O)c2ccc(C)c(C(F)(F)F)c2)cc1C#Cc1nn(C2CCC(O)CC2)c2ncnc(N)c12` (stereo not shown) the remaining signal was 93% (cell-free assay; 10 µM).
`COc1cc(/C=C/C(=O)CC(=O)/C=C/c2ccc(O)c(OC)c2)ccc1O` has an activity vs control of 88% (enzyme activity; inhibitor; 1 µM).
`CN(C)C(=O)Cn1cc(-c2nc([C@@](C)(c3ccc(-c4cnc(N)nc4)cc3)C3CC3)no2)cn1` has a remaining binding of 100% (cell-free assay; competition with immobilised ligand; 1 µM).
`FC(F)c1nc2ccccc2n1-c1nc(N2CCOCC2)nc(N2CCOCC2)n1` gave a remaining activity of 88% (enzyme activity; inhibitor; 10 µM).
For `CS(=O)(=O)N1CCCC(NC(=O)[C@H](CCC2CCCCC2)NC(=O)c2ccc(CNC(=O)c3cnc4ccccn34)cc2)C1` (stereo partly shown), the remaining binding was 100% (cell-free assay; competition with immobilised ligand; 0.1 µM).
`CCCS(=O)(=O)Nc1ccc(F)c(C(=O)c2c[nH]c3ncc(-c4ccc(Cl)cc4)cc23)c1F` has an inhibition of under 10% (enzyme activity; inhibitor; 1 µM).
The inhibition of `CC/C(=N\NC(=O)NCc1cccc(O)c1)c1ccc(O)c(C)c1O` is reported as 3.7% (enzyme activity; inhibitor; 0.1 µM).
`COc1cc(Nc2cnc(C#N)c(O[C@H](C)CN(C)C)n2)ncc1-c1cnn(C)c1` has a remaining activity of 23% (enzyme activity; inhibitor; radiometric; 1 µM).
`Nc1ncnc2occ(-c3ccc(NC(=O)Nc4cc(C(F)(F)F)ccc4F)cc3)c12` gave a remaining signal of 6.6% (cell-free assay; inhibitor; 20 µM).
`CN(C)C(=O)Cn1cc(-c2nc(C3(c4ccc(-c5cnc(N)nc5)cc4)CC3)no2)cn1` gave a remaining binding of 77% (cell-free assay; competition with immobilised ligand; 1 µM).
`O=C1NC(=O)c2cc(Nc3ccc(F)cc3)c(Nc3ccc(F)cc3)cc21` has a remaining signal of 96.8% (cell-free assay; 0.5 µM).
With `O=C(Nc1cnn(-c2csc(C(=O)NC3COC3)c2)c1)Nc1c(F)cccc1Cl` the remaining activity was 100% (enzyme activity; inhibitor; 5 µM).
The inhibition of `Cc1ccc(Nc2nccc(N(C)c3ccc4c(C)n(C)nc4c3)n2)cc1S(N)(=O)=O` is reported as -11% (enzyme activity; inhibitor; 10 µM).
With `Cc1cnc(NC2CCOCC2)nc1-n1cnc(C(=O)NC(CN)c2cc(F)cc(Cl)c2)c1` (stereo not shown) the remaining activity was 42% (enzyme activity; inhibitor; radiometric; 1 µM).
With `CCOC(=O)c1cc2cc(-c3cc(C(=O)NCc4ccc(C(=O)O)cc4)nn3C)ccc2[nH]1` the remaining binding was 67% (cell-free assay; competition with immobilised ligand; 0.1 µM).
`CNC(=O)c1cc(Oc2ccc(NC(=O)Nc3ccc(Cl)c(C(F)(F)F)c3)cc2)ccn1` gave a remaining signal of 103% (cell-free assay; 0.5 µM).
With `Cc1cc(NC(=O)c2cccc3cc(-c4cccc5[nH]nc(N)c45)ccc23)ccc1F` the activity vs control was 100% (enzyme activity; inhibitor; 0.1 µM).
For `CSc1cccnc1N1CCN(Cc2nc3ccccc3[nH]2)CC1`, the remaining binding was 100% (cell-free assay; competition with immobilised ligand; 1 µM).
`CC(C)(C)c1nc2c(s1)c1nc(N)ncc1c1ccc(NS(=O)(=O)c3c(F)cccc3F)c(F)c12` has a remaining activity of 88% (enzyme activity; inhibitor; radiometric; 1 µM).
The remaining activity of `CC(C)(C)C(=O)c1sc(NC2CCCCC2)nc1N` is reported as 95% (enzyme activity; inhibitor; 10 µM).
